In article PMC3787807 (Journal of Natural Products, 2013):

Assays:
human cells = details: read-out: EC50, growth inhibition of human cells; cited from earlier work
T. gondii = assay: Inhibition of T. gondii proliferation; format: cell-based, Toxoplasma gondii; details: T. gondii growth on HFF monolayers
In short: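 β-gal-expressing parasites preincubated 30 min with compound dilutions in DMEM/10% FBS/gentamicin with 0.2% DMSO, then seeded at 500/well onto confluent HFF. Compound kept continuously or washed out after 2 or 48 h. After 72 h at 37 °C, 5% CO2, cells lysed and given chlorophenol red-β-D-galactopyranoside substrate. A570 normalised to untreated. EC50 from variable-slope log(inhibitor)–response fits, three experiments (n = 4 replicates).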

TgACTI (T. gondii actin) = TgACTI (T. gondii actin) (Toxoplasma gondii, UniProt P53476); assay: Ninety-degree light scattering of TgACTI polymerization; format: biochemical; details: 5 μM TgACTI in F-buffer, compounds at 0.25, 1 or 2 μM, 9000 s
TgACTI (T. gondii actin), sequence (P53476 whole entry): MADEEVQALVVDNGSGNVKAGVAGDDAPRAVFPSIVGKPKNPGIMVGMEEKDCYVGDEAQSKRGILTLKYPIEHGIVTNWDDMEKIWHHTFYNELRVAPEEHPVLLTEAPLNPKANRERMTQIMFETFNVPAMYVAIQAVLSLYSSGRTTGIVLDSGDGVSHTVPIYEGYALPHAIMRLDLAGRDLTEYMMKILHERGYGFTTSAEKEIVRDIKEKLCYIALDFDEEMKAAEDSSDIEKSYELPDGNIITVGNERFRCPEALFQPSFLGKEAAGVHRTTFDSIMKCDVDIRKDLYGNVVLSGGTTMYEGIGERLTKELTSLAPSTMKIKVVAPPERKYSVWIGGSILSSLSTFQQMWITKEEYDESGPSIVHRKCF
In short: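 Baculovirus-expressed N-His TgACTI was Ni-NTA purified, dialysed into G buffer (pH 8.0, 0.2 mM ATP) and spun at 100000g to remove aggregates. It was held at 5 μM in G buffer at 21 °C, with ex/em 310 nm. After a steady baseline, 10× F buffer (500 mM KCl, 20 mM MgCl2, 10 mM ATP) went in at 1/10 volume with compound or DMSO control. Scatter counted for 9000 s.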

Compound | EC50 (human cells) | activity against the parasite (in words) (T. gondii) | TgACTI polymerization (light scattering) (TgACTI (T. gondii actin))
CO[C@@H]1C(=O)O[C@H](C)[C@H](C)/C=C(\C)C[C@H](C)C(=O)N[C@@H](C)C(=O)N(C)[C@H](Cc2c[nH]c3ccccc23)C(=O)N[C@H]1c1ccc(C(N)=O)cc1 [2k] | ~1400 nM | eliminated activity against the parasite | 
CO[C@@H]1C(=O)O[C@H](C)[C@H](C)/C=C(\C)C[C@H](C)C(=O)N[C@@H](C)C(=O)N(C)[C@H](Cc2c[nH]c3ccccc23)C(=O)N[C@H]1c1ccc(O)cc1 [compound 2, chondramide A] |  |  | promote actin polymerization
C/C1=C\[C@H](C)C[C@H](C)OC(=O)C[C@H](c2ccc(O)cc2)NC(=O)[C@@H](Cc2c(Br)[nH]c3ccccc23)N(C)C(=O)[C@H](C)NC(=O)[C@@H](C)C1 [compound 1, Jasplakinolide, reference compound] |  |  | promote actin polymerization
CO[C@@H]1C(=O)O[C@H](C)[C@H](C)/C=C(\C)C[C@H](C)C(=O)N[C@@H](C)C(=O)N(C)[C@H](Cc2c[nH]c3ccccc23)C(=O)N[C@H]1c1ccccc1 [2a, synthetic chondramide A] |  |  | promote actin polymerization
